The EternaBench riboswitch data

System: MS2 coat protein
Assay: apparent Kd, MS2 coat protein; higher = weaker binding; RNA-MaP array; FMN 200 µM where present
Summary of the method: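 The apparent Kd is reported as the median of filtered per-cluster binding-curve fits. To get these curves, designs transcribed by stalled E. coli RNA polymerase on Illumina sequencing-chip clusters were titrated with SNAP-549-labelled MS2 coat protein from 0.7 or 1.5 nM, doubling to 3 µM. Titrations were run without and then with constant ligand in 100 mM Tris-HCl pH 7.5, 80 mM KCl, 4 mM MgCl2, BSA, DTT, yeast tRNA and Tween-20, and green signal was normalised to red-channel RNA signal and control-cluster median Fmax.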

[1] = designed as: OFF switch for flavin mononucleotide, no ligand
[2] = ligand present: flavin mononucleotide, designed as: OFF switch for flavin mononucleotide
[3] = designed as: ON switch for flavin mononucleotide, no ligand
[4] = ligand present: flavin mononucleotide, designed as: ON switch for flavin mononucleotide

Sequence | apparent Kd [1] [nM] | apparent Kd [2] [nM] | apparent Kd [3] [nM] | apparent Kd [4] [nM]
GCUCGGCCAAAAUAAAACGACGCGAAGGAUAUACACCUGGGUACUCCUACAUGAGGAUCACCCAUGUAGAAGGUCGCGGGCUUG | 45 | 46.4 |  | 
ACGGCUGUCAGAGGAUAUGGUUACAUGAGGAUCACCCAUGUCAAGGGUCUAAUUAAGUAUAACUACUAGAAGGCUGAUGGCCUA | 263 | 144 |  | 
AUUAUUAUAAAUUUGGCAAGAAUCAGAAGGCGUUACAUGAGGAUCACCCAUGUUUUGUAUAGUAACGAGGAUAUGAUAUGGAAA | 17 | 12.9 |  | 
GAUAGGACAGAGAAGGACAUAGCUAGAGAUACUAGCAUAAGAACUUUCACAUGAGGAUCACCCAUGUAGGAUAUCUGUCCUAUC | 4.96 | 5.53 |  | 
ACAUGAGGAUGAGGAUAUUCAUACAUGAGGAUAGAAGAAGGCAUACAUGAGGAUCACCCAUGUAUACACAUGAGGAUCACCCAU | 82.5 | 85.3 |  | 
AAAAAAAAAAGUCAGGAUAUACAAAUUUUUACAUGAGGAUCACCCAUGUUAAAGAAAAAAAAAAAGUAGAAGGGACAAAAAAAAAA |  |  | 25.1 | 14.9
AUAUAACAUGAGGAUCACCCAUGUCAGGAUAUCGAACCCAACACAACCAAAAUGUCGGCGAGAAGGGACAAAAA | 35.4 | 32.7 |  | 
UCGCUGCGAGGAUAUACAUGAGGAUCACCCAUGUACGGGUCCGGGUCUUAGUUGAUUGGUAGAAGGCGCAGUGA | 106 | 212 |  | 
AAGUCACAUGAGGAUCACCCAUGUCGUAAACGAUGAGGAUAUAGGAAGAAAAAAAAAAAACUAGAAGGUAUUACAA |  |  | 59.8 | 55.9
GUCAGCUCGUGAGGAUAUACAACACUGCUUCGGCAGUGUAUUAAGAUCACAUGAGGAUCACCCAUGUAGAAGGCAUGAGCUGAU | 14.9 | 297 |  | 
UCGCGGGAGCAGAAGGGAUAGGCCUAUUGUCGUGGAGUCUACACUUAACAUGAGGAUCACCCAUGUCAGGAUAUGCCCACGCGA | 8.8 | 10.6 |  | 
CGAUCCCUGUAGAAGGGAGCACCGCAAAACGUGAACCGGUCGCACCGGUGCUUAGGAUAUACAUGAGGAUCACCCAUGUAAAGG | 15.3 | 20.2 |  | 
CGCUCACAUGAGGAUCACCCAUGUCCUAGGAGGUCAGGAUAUAGCUCGGAUGCGUUGAGGCUAGAAGGGACAGCUG |  |  | 259 | 84.7
CUUUUGUGAGGAUAUUGGUAGUAAAUAAAUAAAAUUACUACUGAGAAGGCACAUGAGGAUCACCCAUGUUCCUC | 31.2 | 221 |  | 
GGUCGCAAGUAAGGAUAUGCCUAGGAAACCUAGGCAGAAGGUACAUGAGGAUCACCCAUGUUAACGCAAAGCGAAUAAGCGACC | 15.8 | 21.5 |  | 
CCUAAGCGAAUCAAGAUGGAUAGAACAUGAGGAUCACCCAUGUAGGAUAUGCUACACAAAGUGUAGCAGAAGGACAAGCUUAGG | 25.9 | 40.5 |  | 
CGUCUCAUAGGAUAUGCACGGAGGCAGGUCCUUGGCAACACACAUGAGGAUCACCCAUGUAGAAGGAUGCUACG | 19.4 | 30.5 |  | 
GAUUACAUCACAGGAUAUAGAAUAAAACAGAUUUUAGAAGGGUGAGCCUCGUCGACCGCGACAUGAGGAUCACCCAUGUUGUGU |  |  | 18.4 | 35.7
GUCGGAAACGACAAACGUAGCAUACGAGAAGGCUGAUCCGCGACAUGAGGAUCACCCAUGUAGUUAGAGGAUAUUGGAUGCUAC |  |  | 81.7 | 17.3
UUGUUACAUGAGGAUCACCCAUGUGAGGAUAUGUGUAUCCCUAAAAAAGUGUGGGACCACAGAAGGUACUUGGA | 54.6 | 68.1 |  | 
